Active and inactive are the calls of the source. The calls are words filed in the database; no cut-off is given here.
Key:
[1] = target: T1, Endothelial lipase (Mus musculus, UniProt Q9WVG5); assay: Inhibition of mouse EL expressed in HEK293 cells using PED-A1 as substrate by spectrophotometry; type: cell-based
T1 sequence (Q9WVG5 whole entry): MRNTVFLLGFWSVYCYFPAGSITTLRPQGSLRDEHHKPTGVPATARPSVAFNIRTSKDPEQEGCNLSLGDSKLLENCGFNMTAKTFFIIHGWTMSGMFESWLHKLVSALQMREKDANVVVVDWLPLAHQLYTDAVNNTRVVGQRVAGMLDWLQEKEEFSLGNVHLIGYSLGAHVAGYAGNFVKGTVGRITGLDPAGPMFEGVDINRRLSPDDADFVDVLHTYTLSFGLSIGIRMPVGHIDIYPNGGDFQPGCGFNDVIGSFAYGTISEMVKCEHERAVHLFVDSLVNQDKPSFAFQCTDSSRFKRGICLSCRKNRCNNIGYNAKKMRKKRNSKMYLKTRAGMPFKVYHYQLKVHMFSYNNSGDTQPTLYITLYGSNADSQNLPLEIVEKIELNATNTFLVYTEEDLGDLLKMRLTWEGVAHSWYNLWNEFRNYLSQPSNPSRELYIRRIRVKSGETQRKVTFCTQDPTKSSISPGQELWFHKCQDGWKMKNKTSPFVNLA

[2] = target: T2, Lipoprotein lipase (Homo sapiens, UniProt P06858); assay: Inhibition of human LPL expressed in HEK293 cells using PED-A1 as substrate by spectrophotometry
T2 sequence (P06858 whole entry): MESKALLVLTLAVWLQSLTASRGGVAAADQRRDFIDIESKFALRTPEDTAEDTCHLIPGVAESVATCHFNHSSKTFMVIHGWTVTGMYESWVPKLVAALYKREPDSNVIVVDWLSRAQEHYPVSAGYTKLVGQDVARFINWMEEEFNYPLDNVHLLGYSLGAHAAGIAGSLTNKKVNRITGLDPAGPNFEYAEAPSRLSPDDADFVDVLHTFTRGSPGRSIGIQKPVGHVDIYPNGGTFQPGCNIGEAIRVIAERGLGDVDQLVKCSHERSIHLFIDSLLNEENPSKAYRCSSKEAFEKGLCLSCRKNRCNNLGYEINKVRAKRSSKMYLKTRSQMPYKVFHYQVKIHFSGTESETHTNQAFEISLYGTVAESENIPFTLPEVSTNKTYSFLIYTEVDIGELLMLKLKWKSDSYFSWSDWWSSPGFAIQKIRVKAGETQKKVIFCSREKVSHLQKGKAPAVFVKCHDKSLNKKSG

[3] = target: T3, Endothelial lipase (Homo sapiens) (UniProt Q9Y5X9); assay: (§1) Time dependent inhibition of human EL (19 to 500) expressed in HEK293 cells using PED-A1 as substrate by spectrophotometry; type: cell-based
T3 sequence (whole entry): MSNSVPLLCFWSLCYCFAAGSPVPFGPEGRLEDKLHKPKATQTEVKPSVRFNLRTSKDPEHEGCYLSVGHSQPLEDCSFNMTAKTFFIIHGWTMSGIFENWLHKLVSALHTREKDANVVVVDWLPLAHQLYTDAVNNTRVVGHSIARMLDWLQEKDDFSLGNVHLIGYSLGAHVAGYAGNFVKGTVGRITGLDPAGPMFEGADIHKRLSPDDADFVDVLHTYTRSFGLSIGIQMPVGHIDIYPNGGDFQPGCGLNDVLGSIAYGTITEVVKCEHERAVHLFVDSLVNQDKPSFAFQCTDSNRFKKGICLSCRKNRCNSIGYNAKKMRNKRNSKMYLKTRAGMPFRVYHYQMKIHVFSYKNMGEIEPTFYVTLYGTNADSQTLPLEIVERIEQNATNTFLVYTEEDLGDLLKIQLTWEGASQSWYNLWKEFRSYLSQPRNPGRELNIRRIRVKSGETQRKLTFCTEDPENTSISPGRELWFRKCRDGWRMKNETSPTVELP

[4] = tested on: Mus musculus; assay: Inhibition of EL in C57BL/6J HL-/- mouse assessed as elevated plasma HDL-C level at 30 to 100 mg/kg, ip bid for 2 days followed by a dose on 3rd day morning measured 1 hr post last dose; type: functional, organism-based
Method in brief: (§2)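 C57BL/6J HL-/- (hepatic lipase knockout) mice dosed intraperitoneally with compound or vehicle for three days, at 10, 30 and 100 mg/kg. Plasma lipoproteins, including HDL-C, measured 1 h after the last dose. Percent increase is calculated against vehicle-treated controls, with significance testing between groups.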

[5] = tested on: Mus musculus; assay: Increase in plasma HDL-C level in C57BL/6J HL-/- mouse at 30 mg/kg, ip administered for 2 days followed by a dose on 3rd day morning measured 1 hr post last dose relative to vehicle-treated control; type: functional; conditions: route intraperitoneal; method in brief: as §2
[6] = tested on: Plasma; assay: Plasma concentration in ip dosed C57BL/6J HL-/- mouse administered for 3 days measured 1 hr post last dose; type: ADME, organism-based; conditions: in vivo
Method in brief: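 In HL-/- mice given intraperitoneal doses (10, 30, 100 mg/kg) for three days, plasma compound concentrations were measured 1 h after the final dose. In individual animals, these were correlated with plasma HDL-C and phospholipids.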

[7] = tested on: Mus musculus; assay: Increase in plasma HDL-C level in C57BL/6J HL-/- mouse at 100 mg/kg, ip administered for 2 days followed by a dose on 3rd day morning measured 1 hr post last dose relative to vehicle-treated control; type: functional; conditions: route intraperitoneal; method in brief: as §2
[8] = tested on: Mus musculus; assay: Increase in plasma HDL-C level in C57BL/6J mouse at 100 mg/kg, ip administered for 2 days followed by a dose on 3rd day morning measured 1 hr post last dose relative to vehicle-treated control; type: functional; conditions: route intraperitoneal
Method in brief: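 C57BL/6J mice given vehicle or compound intraperitoneally, five doses over three days; plasma HDL-C measured 1 h after the last dose. Tested at 100 mg/kg. Change is expressed relative to vehicle controls, as means ± SD, n = 8 per group, with significance tested against the vehicle group.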

[9] = target: Endothelial lipase (Mus musculus) (UniProt Q9WVG5); assay: Inhibition of EL in C57BL/6J HL-/- mouse assessed as elevated plasma phospholipid level at 30 to 100 mg/kg, ip bid for 2 days followed by a dose on 3rd day morning measured 1 hr post last dose
[10] = target: T4, Hepatic triacylglycerol lipase (Homo sapiens, UniProt P11150); assay: Inhibition of human HL expressed in HEK293 cells using PED-A1 as substrate by spectrophotometry
T4 sequence (P11150 whole entry): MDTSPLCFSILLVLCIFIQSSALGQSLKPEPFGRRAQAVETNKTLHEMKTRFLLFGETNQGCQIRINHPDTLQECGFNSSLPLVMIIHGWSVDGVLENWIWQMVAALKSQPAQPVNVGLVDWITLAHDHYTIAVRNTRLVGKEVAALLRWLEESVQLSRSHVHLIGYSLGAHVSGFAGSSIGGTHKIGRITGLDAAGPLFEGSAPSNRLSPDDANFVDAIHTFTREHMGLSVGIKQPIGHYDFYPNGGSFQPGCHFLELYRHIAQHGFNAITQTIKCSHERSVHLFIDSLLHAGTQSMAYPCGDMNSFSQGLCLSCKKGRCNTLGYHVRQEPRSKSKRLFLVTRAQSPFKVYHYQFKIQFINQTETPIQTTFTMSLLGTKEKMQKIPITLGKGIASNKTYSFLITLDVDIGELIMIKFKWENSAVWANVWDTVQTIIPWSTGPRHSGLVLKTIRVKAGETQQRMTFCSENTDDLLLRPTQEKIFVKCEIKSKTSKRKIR

[11] = target: T5, Endothelial lipase (Homo sapiens, UniProt Q9Y5X9); assay: as §1; type: cell-based
T5 sequence (Q9Y5X9 whole entry): T3 sequence (whole entry)

`O=C(NCCCCCCc1ccccc1)OCc1ccccc1F` showed an IC50 [1] of over 33 µM.
Molecule `O=C(NCCCCCCc1ccccc1)Oc1ccccc1F` has an IC50 [1] of 0.47 µM.
`O=C(NCCCCCCc1ccccc1)SCc1ccccc1F` was tested, and the IC50 [2] was 1.69 µM, the inhibition [3] was “Active” and the Activity [4] was “Active”. For the same molecule, the Activity [5] was 23%, the Drug uptake [6] was “Dose-dependent effect” and the IC50 [1] was 0.68 µM. For the same molecule, the Activity [7] was 77%, the Activity [8] was 37% and the Activity [9] was “Active”. For the same molecule, the IC50 [10] was 1.36 µM.
For `O=C(NCCCCCOc1cc(F)cc(F)c1)SCc1nnc(-c2ccccc2)o1`, the IC50 [11] was 0.023 µM.
